Most compounds without a hit are left out; they make up all but 9.2% or so of the library.
ERb coact inh: ER-beta (human) coactivator binding inhibition. hit rate 1.3% among 86,000. inhibition, % at 25.6 µM. TR-FRET ER-beta LBD / SRC1-Cy5 peptide binding; receptor agonist-loaded with 1 µM estradiol. Q92731;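 active means compounds whose percent inhibition of the receptor-coactivator binding signal exceeds about 50% in the single-dose screen, limit read from the data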
ERa SRC1 inh: ER-alpha (human) coactivator binding inhibition. P03372. TR-FRET ER-alpha LBD / SRC-1 peptide, estradiol-bound. inhibition, % at 25.6 µM. hit rate 1.7% among 86,000. AID 629; in the data active means inhibition above about 50%
Target sequence (P03372 whole entry, looked up, the tested form may be a part): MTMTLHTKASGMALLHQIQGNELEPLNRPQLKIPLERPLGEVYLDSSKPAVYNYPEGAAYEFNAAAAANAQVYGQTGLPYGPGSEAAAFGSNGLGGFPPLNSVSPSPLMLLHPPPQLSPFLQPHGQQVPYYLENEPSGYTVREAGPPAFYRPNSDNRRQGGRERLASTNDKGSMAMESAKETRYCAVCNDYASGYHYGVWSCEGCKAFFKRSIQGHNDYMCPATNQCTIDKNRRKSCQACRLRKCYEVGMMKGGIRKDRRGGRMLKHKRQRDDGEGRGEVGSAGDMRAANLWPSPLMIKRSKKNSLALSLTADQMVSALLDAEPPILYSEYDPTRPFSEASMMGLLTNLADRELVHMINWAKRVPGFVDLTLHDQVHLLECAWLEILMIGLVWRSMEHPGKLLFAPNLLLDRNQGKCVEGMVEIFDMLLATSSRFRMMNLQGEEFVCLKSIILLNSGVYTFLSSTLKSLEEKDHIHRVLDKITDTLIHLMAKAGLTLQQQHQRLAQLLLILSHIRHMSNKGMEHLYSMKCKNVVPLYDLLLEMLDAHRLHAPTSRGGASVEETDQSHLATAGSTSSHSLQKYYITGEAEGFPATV
ERa coact pot: ER-alpha (human) coactivator binding potentiation. P03372. TR-FRET ERalpha-LBD/SRC-Cy5 coactivator binding, 2 h; 100 = basal binding, no effect. coactivator binding (% of control), % at 25.6 µM. hit rate 1.3% among 86,000. AID 639; in the data active means activity above about 200%;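 further: binding measured in presence of low estradiol as agonist stimulus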
HUVEC inhibit: inhibitors of human endothelial cell proliferation | HUVEC proliferation, CellTiter-Glo luminescence, 72 h; stronger effect = lower value | viability, % at 10 µM (by protocol) | hit rate 1.1% among 86,000 | AID 648;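 active means viability at or below 30%; inactive means viability above 30%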
Lung fibro prol: blocks proliferation of human lung fibroblasts; LL 47 human lung fibroblast viability, ATP luminescence; stronger effect = lower value; viability, % at 10 µM; hit rate 1.1% among 85,000;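 active means viability at or below 50% in the single dose screen; inactive means viability above 50%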;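 further: compound exposure lasted 72 h before the ATP readout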
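Assay system: human lung fibroblast line LL 47, low passage. Input: 1,150 fibroblasts seeded per well. Times: overnight cell rest, 72 h compound treatment at 37 °C. Evaluation: % viability of median cell-only signal. Technique: luminescent ATP detection, CellTiter-Glo. Control set: cell-only wells, no compound.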
H69AR inhibit: growth inhibitors of human H69AR lung tumor cells; H69AR lung tumor viability, ATP luminescence, 72 h; stronger effect = lower value; viability, % at 10 µM; hit rate 6% among 85,000; AID 598;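 active means viability at or below 40%; inactive means viability above 40%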;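 further: multidrug resistant small cell line overexpressing MRP-1 efflux transporter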
Of the large screens only hits and unclear results are named; the others gave an inactive call; [ ] = dose if it differs, or a comment.

Cc1ccccc1/C(N)=N/OC(=O)/C=C/c1ccccc1	H69AR inhibit 8.9
CNC(=S)N/N=C1\C(=O)c2cccc3cccc1c23	Lung fibro prol 46, H69AR inhibit 13
CC1CCC(NC(=O)C2CCC(CNS(=O)(=O)c3cccc4nsnc34)CC2)CC1 (configuration not stated)	H69AR inhibit 17
O=[N+]([O-])c1ccc(/C=N/Nc2nc(N3CCCCCC3)nc(N3CCCCCC3)n2)o1	ERb coact inh 96[fluorescence artefact?], H69AR inhibit 28
O=C(c1ccco1)N1CCN(c2ncnc3c2cnn3-c2ccccc2)CC1	none
Cc1c(Cl)cccc1-n1c(SCC(=O)NCc2ccccc2Cl)nnc1-c1ccncc1	H69AR inhibit 21
Cc1cc(C)n(-c2nc3c(c(=O)[nH]c(=O)n3C)n2CCc2ccccc2)n1	H69AR inhibit 24
Cc1ccc(C(=O)c2coc3c2C(=O)C(=O)c2ccccc2-3)cc1	HUVEC inhibit 3.5, Lung fibro prol 47, H69AR inhibit 1.8
CC(C)CC(C(=O)OCC(=O)Nc1ncc(Cl)cc1Cl)N1C(=O)c2ccccc2C1=O (configuration not stated)	none
COC(=O)c1c(C)[nH]c(C(=O)COC(=O)Cc2ccc3c(c2)OCCO3)c1C	ERa coact pot 260[fluorescence artefact?]
CC1(C)NC(=O)NC2(C)NC(=O)NC(C)(C)C12 (configuration not stated)	none
Cc1ccccc1NC(=O)Cc1nc(CSc2nnc(-c3ccc4c(c3)OCO4)o2)cs1	none
O=C(Cn1c(=O)n(Cc2ccco2)c(=O)c2c3c(sc21)CCCCC3)Nc1ccccc1	ERb coact inh 80, ERa SRC1 inh 73
CCCCC1CCC(C(=O)Nc2c(C)n(C)n(-c3ccccc3)c2=O)CC1 (configuration not stated)	none
CSc1nc2c(c(-c3ccc(O)cc3)c1C#N)CCC2	H69AR inhibit 26
COc1cc(OC)c(Cl)cc1N	none
CCOc1ccc(-n2c(N)c(-c3nc4ccccc4[nH]3)sc2=S)cc1	H69AR inhibit 22
Cc1c(C=O)c2ccccc2n1CC(=O)N1CCc2ccccc2C1	none
COC(=O)Nc1ccc(S(=O)(=O)Nc2cccc3ccccc23)cc1	H69AR inhibit 35 (no result: Lung fibro prol)
Cc1nc2ccccc2c(=O)n1/N=C/c1cccnc1	none
O=C(Nc1nnc(-c2ccccc2)o1)c1ccc(Cl)cc1	none
CCOC(=O)c1sc(NC(=O)CNC(=O)Cn2cnc3sc(C)c(C)c3c2=O)nc1C	ERa coact pot 225.8
C/C(=C\C(=O)c1ccncc1)Nc1ccccc1O	H69AR inhibit 23
Cc1ccc(NC(=O)CSc2nc3ccccc3c(=O)n2CCCC(=O)N2CCCC2)cc1	H69AR inhibit 14.9
C=CCc1cccc2cc(C(=O)NCc3ccc(C(=O)OCC)o3)c(=O)oc12	none
CCOc1cc(C)c(C(C)C)cc1S(=O)(=O)NCc1ccccn1	none (no result: H69AR inhibit)
COc1cccc(-c2nc(NCc3ccco3)c3ccccc3n2)c1O	none
CC(C)CN1C(=S)SC(C)(C)C1n1oc(=O)n(-c2ccc(Cl)cc2)c1=O (configuration not stated)	none
CC(=O)c1c(C(C)=O)c(C)n(-c2nc(-c3ccccc3)c(C)s2)c1C	none
Cc1ccc(-n2c(Cc3cccn3C)nnc2SCC(=O)Nc2cc(C)on2)cc1	none
N/C(Cc1ccc(Cl)cc1)=N\OC(=O)c1ccc2ccccc2c1	HUVEC inhibit 5.6, H69AR inhibit 3.2
OC(COc1ccc2cc(Br)ccc2c1)CN1CCOCC1 (configuration not stated)	none
Clc1ccc(-n2ncc3c(NCc4cccs4)ncnc32)cc1	Lung fibro prol 34.0
Cc1ccc(C2C(C#N)=C(N)Oc3cc4c(cc32)OCO4)cc1 (configuration not stated)	H69AR inhibit 15.5
COc1ccc(OCC(=O)Nc2cc(-c3nn4c(C)nnc4s3)ccc2C)cc1	ERa coact pot 275.9[fluorescence artefact?]
O=C(O)CCn1ccnc1-c1ccccc1	ERa coact pot 475
CC(C)CCNC(=O)CN(C(=O)CCC(=O)Nc1ccccn1)c1ccc2c(c1)OCO2	none
CCCC(=O)NCCSC	none
COc1ccc(N2C(=O)CCC(C(=O)c3ccccc3)=C2C)cc1	none
Cc1cccc2nc(Cn3c(=O)n(CCC(=O)NCc4ccco4)c(=O)c4ccccc43)cc(=O)n12	none
CCCCCCS(=O)Cc1ccccc1 (configuration not stated)	none
Cc1cccc(-n2ncc3c(NCc4ccccc4)ncnc32)c1	H69AR inhibit 24.8
COc1ccc(Nc2nc(N3CCCCC3)nc3ccccc23)c(OC)c1	H69AR inhibit 9.0
Cc1nn2c3ccccc3nc2c2ccccc12	none
COc1nc2c(C)cccc2cc1-c1noc(-c2ccco2)n1	ERa SRC1 inh 55[fluorescence artefact?]
Cc1sc2ncnc(SCC#N)c2c1C	ERa SRC1 inh 75.5[fluorescence artefact?]
O=c1c2c3c(sc2n(CCN2CCCC2)c(=O)n1Cc1ccco1)CCCCC3	none
COc1cccc(-c2nnc(Nc3nc4c(F)cccc4s3)o2)c1	HUVEC inhibit 15.6
Cc1ccc2oc(=O)c3cnn(CC(=O)N(CCC(C)C)Cc4ccco4)c3c2c1	H69AR inhibit 38
CC(C)CCOC(=O)C1C(c2ccccc2)C(C(=O)O)C1c1ccccc1 (configuration not stated)	none
c1cncc(CNc2ccc3c(c2)OCO3)c1	none
O=C(Oc1c(Cl)cc(Cl)c2cccnc12)c1cccs1	H69AR inhibit 27
Cc1nc2sc(C(c3cccs3)N3CCN(c4ccccc4)CC3)c(O)n2n1 (configuration not stated)	none
COCCn1cnc2c(c1=O)c1nc3ccccc3nc1n2/N=C/c1cccc(OC)c1OC	H69AR inhibit 39
Cc1ccccc1-n1c(C)nc2ccccc21	none
Oc1ccccc1-c1cc(-c2ccccc2Cl)[nH]n1	HUVEC inhibit 25, H69AR inhibit 22
COc1ccc(CN(C(=O)CSc2nnc(-c3ccccc3C)o2)c2ccc(F)cc2)cc1	H69AR inhibit 0.4
CCOC(=O)C1C2C=CC3(CN(C4CCCC4)C(=O)C13)O2 (configuration not stated)	none
Cc1nccn1CCC(=O)O	none
CCOc1ccc2[nH]c(=O)c(CN(CC3COCCO3)C(=O)c3ccco3)cc2c1 (configuration not stated)	none
COc1ccccc1-c1nnc(NC(=O)c2ccc(S(=O)(=O)N(C)Cc3ccccc3)cc2)o1	HUVEC inhibit 17, H69AR inhibit 22
Cc1nc(NCc2ccc3c(c2)OCO3)c2nnn(Cc3ccccc3)c2n1	ERa SRC1 inh 63[fluorescence artefact?], Lung fibro prol 47
COC(=O)c1c(NC(=O)CN2CCN(Cc3ccc4c(c3)OCO4)CC2)sc(C)c1C	H69AR inhibit 1.9
CCOC(=O)c1ccc2c(c1)C(=O)N(C1CCCCC1)C2=O	none

Screens deposited in PubChem by several laboratories.
